From ChEMBL document CHEMBL1124974, “Orally potent human renin inhibitors derived from angiotensinogen transition state: design, synthesis, and mode of interaction” (J Med Chem, 1990)

Experiments:
Renin [1] = biological target: T1, Renin (Homo sapiens, UniProt P00797); assay: Tested for inhibition of renin from human
T1 sequence (P00797 whole entry): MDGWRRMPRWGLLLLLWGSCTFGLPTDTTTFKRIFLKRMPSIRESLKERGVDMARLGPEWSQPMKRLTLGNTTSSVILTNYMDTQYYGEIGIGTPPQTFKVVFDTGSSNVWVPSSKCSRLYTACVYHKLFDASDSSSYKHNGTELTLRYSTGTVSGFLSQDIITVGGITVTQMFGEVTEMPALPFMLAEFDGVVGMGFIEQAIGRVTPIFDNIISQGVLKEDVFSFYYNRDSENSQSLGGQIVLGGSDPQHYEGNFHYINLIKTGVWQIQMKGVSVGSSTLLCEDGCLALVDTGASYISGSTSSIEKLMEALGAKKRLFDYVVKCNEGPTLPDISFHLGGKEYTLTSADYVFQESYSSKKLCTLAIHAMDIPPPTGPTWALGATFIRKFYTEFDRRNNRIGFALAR

Renin [2] = biological target: T1, Renin; assay: Tested for inhibition of human plasma renin; type: cell-free
How it was run: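 Human plasma containing EDTA-2Na (14 mM) and neomycin sulfate (0.3%) mixed with 0.5 M phosphate buffer pH 7.0, Phe-Ala-Pro (20 mM aqueous stock) and inhibitor in DMSO; 60 min at 37 °C; angiotensin I generated quantified by radioimmunoassay.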

[3] = biological target: T2, Angiotensin-converting enzyme (Oryctolagus cuniculus, UniProt P12822); assay: Tested for inhibition of Angiotensin I converting enzyme from rabbit.
T2 sequence (P12822 whole entry): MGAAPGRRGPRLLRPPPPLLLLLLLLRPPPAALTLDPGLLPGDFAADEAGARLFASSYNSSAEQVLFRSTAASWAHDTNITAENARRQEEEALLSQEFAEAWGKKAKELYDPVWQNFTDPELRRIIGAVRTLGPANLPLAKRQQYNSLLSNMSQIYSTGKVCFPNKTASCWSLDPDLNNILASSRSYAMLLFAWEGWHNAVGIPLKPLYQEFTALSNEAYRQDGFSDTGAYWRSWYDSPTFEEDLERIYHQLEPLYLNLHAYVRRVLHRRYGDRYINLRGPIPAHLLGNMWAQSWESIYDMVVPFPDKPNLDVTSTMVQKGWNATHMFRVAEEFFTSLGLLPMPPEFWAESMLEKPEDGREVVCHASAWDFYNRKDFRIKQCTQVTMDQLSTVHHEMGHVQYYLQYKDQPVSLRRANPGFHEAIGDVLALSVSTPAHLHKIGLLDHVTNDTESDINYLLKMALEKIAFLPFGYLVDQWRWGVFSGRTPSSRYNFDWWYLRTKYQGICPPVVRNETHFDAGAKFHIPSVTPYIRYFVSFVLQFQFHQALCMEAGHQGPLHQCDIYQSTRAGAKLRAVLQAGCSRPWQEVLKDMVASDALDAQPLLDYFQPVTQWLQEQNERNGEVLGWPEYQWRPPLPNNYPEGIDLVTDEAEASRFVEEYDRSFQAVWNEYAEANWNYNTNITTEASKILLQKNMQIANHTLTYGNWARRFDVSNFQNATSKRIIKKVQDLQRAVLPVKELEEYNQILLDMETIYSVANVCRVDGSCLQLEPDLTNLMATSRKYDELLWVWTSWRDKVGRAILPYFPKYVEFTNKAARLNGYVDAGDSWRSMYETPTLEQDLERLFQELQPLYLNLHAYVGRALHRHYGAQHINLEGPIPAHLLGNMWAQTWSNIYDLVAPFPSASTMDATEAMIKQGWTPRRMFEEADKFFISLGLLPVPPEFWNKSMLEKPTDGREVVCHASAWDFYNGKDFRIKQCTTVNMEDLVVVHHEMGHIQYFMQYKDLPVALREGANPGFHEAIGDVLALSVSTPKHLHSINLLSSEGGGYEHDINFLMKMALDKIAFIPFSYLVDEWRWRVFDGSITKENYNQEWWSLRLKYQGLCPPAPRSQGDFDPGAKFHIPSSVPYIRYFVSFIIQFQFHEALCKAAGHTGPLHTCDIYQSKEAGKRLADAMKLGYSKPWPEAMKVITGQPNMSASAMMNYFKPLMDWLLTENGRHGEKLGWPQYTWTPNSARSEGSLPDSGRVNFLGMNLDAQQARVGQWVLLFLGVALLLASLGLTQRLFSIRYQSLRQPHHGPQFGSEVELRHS
How it was run: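 Inhibition measured at 37 °C with Hip-His-Leu substrate, pH 8.3.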

Pepsin A = Pepsin A (Sus scrofa, UniProt P00791); assay: Tested for inhibition of pepsin from porcine
Sequence of Pepsin A (P00791 whole entry): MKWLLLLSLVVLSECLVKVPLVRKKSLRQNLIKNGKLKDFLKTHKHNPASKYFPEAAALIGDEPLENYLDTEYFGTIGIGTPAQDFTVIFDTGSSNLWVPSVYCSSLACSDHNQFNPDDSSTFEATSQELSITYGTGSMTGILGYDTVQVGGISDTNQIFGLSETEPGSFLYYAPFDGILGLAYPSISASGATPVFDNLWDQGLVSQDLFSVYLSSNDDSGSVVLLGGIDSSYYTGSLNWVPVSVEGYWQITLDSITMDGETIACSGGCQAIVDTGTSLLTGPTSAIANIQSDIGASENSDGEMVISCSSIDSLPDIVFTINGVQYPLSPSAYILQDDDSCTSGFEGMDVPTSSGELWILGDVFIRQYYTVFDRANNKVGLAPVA
How it was run: (§1)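 Run at 37 °C with hemoglobin substrate at pH 3.2 for cathepsin D, casein substrate at pH 2.0 for pepsin.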

Cathepsin D = biological target: T3, Cathepsin D (Bos taurus, UniProt P80209); assay: Tested for inhibition of Cathepsin D from bovine; how it was run: as §1
T3 sequence (P80209 whole entry): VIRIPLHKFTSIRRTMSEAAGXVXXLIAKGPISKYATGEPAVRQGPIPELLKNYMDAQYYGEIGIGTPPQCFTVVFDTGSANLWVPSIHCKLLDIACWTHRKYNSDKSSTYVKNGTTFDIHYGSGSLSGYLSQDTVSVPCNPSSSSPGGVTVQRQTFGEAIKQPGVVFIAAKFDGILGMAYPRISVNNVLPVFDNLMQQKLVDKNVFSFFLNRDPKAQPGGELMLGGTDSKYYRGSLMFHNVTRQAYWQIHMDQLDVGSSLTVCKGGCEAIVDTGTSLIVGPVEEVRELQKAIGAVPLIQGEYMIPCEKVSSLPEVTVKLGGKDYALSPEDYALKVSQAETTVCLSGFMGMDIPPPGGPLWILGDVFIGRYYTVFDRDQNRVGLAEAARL

IC50 (Renin [1]) [nM]	IC50 (Renin [2]) [nM]	IC50 [3] [nM]	IC50 (Pepsin A) [nM]	IC50 (Cathepsin D) [nM]	Compound
2700	4200				CC(C)OC(=O)[C@@H](O)[C@@H](CC1CCCCC1)NC(=O)[C@H](Cc1c[nH]cn1)NC(=O)[C@@H](CC(=O)N1CCOCC1)Cc1cccc2ccccc12
3500	2100				CC(C)OC(=O)[C@H](O)[C@@H](CC1CCCCC1)NC(=O)[C@H](Cc1c[nH]cn1)NC(=O)[C@@H](CC(=O)N1CCOCC1)Cc1cccc2ccccc12
110	270				CC(C)OC(=O)C(O)[C@@H](Cc1ccccc1)NC(=O)[C@H](Cc1cnc[nH]1)NC(=O)[C@@H](CC(=O)N1CCOCC1)Cc1cccc2ccccc12 (some centres not stated)
4200	1500				CC(C)OC(=O)[C@H](O)[C@H](CC1CCCCC1)NC(=O)[C@H](Cc1c[nH]cn1)NC(=O)[C@H](CC(=O)N1CCOCC1)Cc1cccc2ccccc12
2500	2300				CC(C)OC(=O)[C@H](O)[C@H](CC1CCCCC1)NC(=O)[C@@H](Cc1c[nH]cn1)NC(=O)[C@@H](CC(=O)N1CCOCC1)Cc1cccc2ccccc12
2.4	4.7	> 100000	> 100000	80000	CC(C)OC(=O)[C@H](O)[C@H](CC1CCCCC1)NC(=O)[C@H](Cc1c[nH]cn1)NC(=O)[C@@H](CC(=O)N1CCOCC1)Cc1cccc2ccccc12
		> 100000	18		CC(C)CC(=O)N[C@H](C(=O)N[C@H](C(=O)N[C@@H](CC(C)C)[C@@H](O)CC(=O)N[C@@H](C)C(=O)N[C@@H](CC(C)C)[C@@H](O)CC(=O)O)C(C)C)C(C)C [PEPSTATIN]
